Read-outs that look alike come from different tables or passages of the source.
What was measured:
[1] = system: patients with right colon cancer; experiment: ICG fluorescence lymphography in robotic right hemicolectomy; assay type: in vivo, human; settings: 9 patients
Procedure, shortened: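 Right colon cancer patients had robotic right hemicolectomy with complete mesocolic excision, in two arms of 9. One arm received intraoperative submucosal ICG injection, and fluorescence guided the lymphadenectomy. The comparison arm had standard technique without ICG. ICG-related complications were recorded, with histological nodal staging afterwards.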

[2] = system: patients scheduled for laparoscopic cholecystectomy; experiment: Near-infrared fluorescence cholangiography at a very low dose of ICG; assay type: in vivo, human; settings: n = 44
Procedure, shortened: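 Prospective study of patients scheduled for laparoscopic cholecystectomy. Each received 0.25 mg ICG intravenously after anaesthetic induction, then NIR fluorescence cholangiography in endoscope overlay mode. Visualisation of the cystic duct, common bile duct and their junction was recorded before and after Calot's triangle dissection. Also recorded: hepatic hyperluminescence, adverse reactions and surgeon satisfaction on a visual analogue scale.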

[3] = system: patients with symptomatic cholelithiasis or acute cholecystitis; experiment: Direct gallbladder ICG injection during laparoscopic cholecystectomy; assay type: in vivo, human; settings: 29 patients
Procedure, shortened: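 Prospective series of laparoscopic cholecystectomies. ICG was diluted in 10 cc sterile water and injected percutaneously into the gallbladder through a 22G fine needle under direct laparoscopic vision; 2–4 cc was given. Cystic, common bile and common hepatic ducts were recorded as identified or not, first after injection before dissection, then after dissection began.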

[4] = system: patients with colorectal cancer; assay type: in vivo, human
Procedure, shortened: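 Prospective observational study of consecutive patients from 4/2019 undergoing robotic colorectal cancer surgery. The day before surgery, endoscopy delivered 3 mg ICG in 6 ml saline into the peritumoral submucosa as four 1.5 ml injections at the cardinal points. Fluorescence guided any extension of standard lymphadenectomy. Fluorescent extraregional nodes were counted per patient and by resection type.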

[5] = system: adrenal vein; experiment: Intraoperative ICG angiography in laparoscopic adrenal resection; assay type: in vivo, patients
[6] = system: small bowel of large white pigs; assay type: in vivo, pig; settings: five pigs, baseline 0.74
[7] = system: patients undergoing LRYGB; experiment: RCT of intraperitoneal local anesthetic in LRYGB with ERABS protocol; assay type: in vivo, human; settings: intraperitoneal ropivacaine 0.2% 100 mL; both groups
Procedure, shortened: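 Prospective double-blind randomised controlled pilot trial with an a-priori protocol: 120 laparoscopic Roux-en-Y gastric bypass patients under an established ERABS protocol. Patients were randomised to intraperitoneal ropivacaine 0.2% 100 mL or normal saline 100 mL. Adverse events were recorded in both arms.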

[8] = 0.25 mg ICG i.v. after anaesthetic induction
[9] = after ICG injection and before starting the dissection

CC1(C)C(/C=C/C=C/C=C/C=C2\N(CCCCS(=O)(=O)O)c3ccc4ccccc4c3C2(C)C)=[N+](CCCCS(=O)(=O)[O-])c2ccc3ccccc3c21 [ICG, indocyanine green]
ICG-related complications [1]: none | CBD identified by ICG NIRF-C [2, 8]: 100% | CD identified by ICG NIRF-C [2, 8]: 71% | CDBDJ identified by ICG NIRF-C [2, 8]: 84% | bile duct injuries or allergic reactions to ICG ([2]; 0.25 mg ICG i.v.): no bile duct injuries (BDIs) or allergic reactions to ICG | surgeries with surgeon satisfaction of 4/5 or 5/5 (VAS) ([2]; 0.25 mg ICG i.v.): ~90% | cases with common bile duct identified [3, 9]: 18 cases | cases with common hepatic duct identified [3, 9]: 9 cases | cases with common bile duct identified ([3]; after starting the dissection): 27 cases | cases with common hepatic duct identified ([3]; after starting the dissection): 14 cases | cases with cystic duct identified ([3]; after starting the dissection): all cases | patients with ICG-fluorescent lymphnodes observed ([4]; 3 mg ICG in 6 ml saline, peritumoral submucosal, day before surgery, 86/88): 97,7% | patients with fluorescent extraregional lymph nodes ([4]; 34 of 88 patients): 38,6% | ICG-injection related complication ([4]; 88 patients): No ICG-injection related complication occurred | patients with fluorescent extraregional lymph nodes ([4]; anterior rectal resections): 21/33 | patients with fluorescent extraregional lymph nodes ([4]; left hemicolectomies): 3/20 | mean number of retrieved extraregional fluorescent lymph nodes ([4]; range 1–8): 4 | patients with fluorescent extraregional lymph nodes ([4]; right hemicolectomies): 10/31 | cases in which ICG confirmed the adrenal vein ([5]; laparoscopic right adrenal resection): 2/3 | cases in which ICG helped identify the vessel, after the dissection ([5]; left laparoscopic adrenalectomy): 100%

NC[C@H](O)c1ccc(O)c(O)c1 [norepinephrine]
local capillary lactate (LCL) ([6]; first assessment): 0.82 mmol/L | local capillary lactate (LCL) ([6]; fourth assessment): 0.62 mmol/L | local capillary lactate (LCL) ([6]; second assessment): 0.64 mmol/L | local capillary lactate (LCL) ([6]; third assessment): 0.60 mmol/L

CCCN1CCCC[C@H]1C(=O)Nc1c(C)cccc1C [ropivacaine]
adverse events [7]: no adverse events

— paper PMC9199482 (Surgical Endoscopy, 2022)
